Laboratory results: ChEMBL document CHEMBL1123290, “Synthesis, antimalarial activity, and quantitative structure-activity relationships of tebuquine and a series of related 5-[(7-chloro-4-quinolinyl)amino]-3-[(alkylamino)methyl] [1,1'-biphenyl]-2-ols and N omega-oxides” (1986)

Legend:
Format in all cases: functional
[1] = system: Plasmodium berghei; experiment: Antimalarial activity in primary screen
[2] = system: Plasmodium berghei; experiment: Change in mean survival time for control (average 6.2 days) versus treated mice (Mus musculus) after 320 mg/kg subcutaneous dose
[3] = system: Plasmodium berghei; experiment: Change in mean survival time for control (average 6.2 days) versus treated mice (Mus musculus) 72 hrs after […] subcutaneous dose
[4] = system: Plasmodium berghei; experiment: Change in mean survival time for control (average 6.2 days) versus treated mice (Mus musculus) after 160 mg/kg subcutaneous dose
[5] = system: Plasmodium berghei; experiment: Change in mean survival time for control (average 6.2 days) versus treated mice (Mus musculus) after 20 mg/kg subcutaneous dose
[6] = system: Plasmodium berghei; experiment: Change in mean survival time for control (average 6.2 days) versus treated mice (Mus musculus) after 40 mg/kg subcutaneous dose
[7] = system: Plasmodium berghei; experiment: Change in mean survival time in control (average 6.2 days) versus treated mice (Mus musculus) after 80 mg/kg subcutaneous dose
[8] = system: Mus musculus; experiment: Antimalarial activity, administered as a single subcutaneous dose of 640 mg/kg, 72 hrs post infection measured as number of mice (Mus musculus) surviving at 60 days post infection
In short: (§1)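 Mice were infected with a normal drug-sensitive Plasmodium berghei strain. At 72 h postinfection each received one subcutaneous dose of compound dissolved or suspended in peanut oil, in five-mouse groups per dose. The read-out was the number of mice alive at 60 days postinfection, which were scored as cured.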

[9] = system: Plasmodium berghei; experiment: Difference in mean survival time of Plasmodium berghei infected mice (Mus musculus) after 10 mg/kg subcutaneous dose
[10] = system: Plasmodium berghei; experiment: Antimalarial activity as 60-day survivors in infected mice (Mus musculus) after single 320mg/kg subcutaneous dose 72 hr post infection; in short: as §1
[11] = system: Plasmodium berghei; experiment: Change in mean survival time of Plasmodium berghei infected mice (Mus musculus) after […] subcutaneous dose
[12] = system: Plasmodium berghei; experiment: Change in mean survival time of Plasmodium berghei infected mice (Mus musculus) on 1.25 mg/kg subcutaneous dose
[13] = system: Mus musculus; experiment: Antimalarial activity, administered as a single subcutaneous dose of 40 mg/kg, 72 hrs post infection measured as number of mice (Mus musculus) surviving at 60 days post infection; in short: as §1
[14] = system: Plasmodium berghei; experiment: Antimalarial activity as 60-day survivors in Plasmodium berghei infected mice (Mus musculus) after single 160mg/kg subcutaneous dose 72 hr post infection; in short: as §1
[15] = system: Mus musculus; experiment: Antimalarial activity, administered as a single subcutaneous dose of 80 mg/kg, 72 hrs post infection measured as number of mice (Mus musculus) surviving at 60 days post infection; in short: as §1
[16] = system: Plasmodium berghei; experiment: Change in mean survival time of Plasmodium berghei infected mice (Mus musculus) after 5 mg/kg subcutaneous dose
[17] = system: Plasmodium berghei; experiment: Antimalarial activity as 60-day survivors in infected mice (Mus musculus) after single 20 mg/kg subcutaneous dose 72hr post infection; in short: as §1

| Structure (SMILES) | ED30 [1] [mg/kg] | Delta MST [2] [days] | Delta MST [3] [days] | Delta MST [4] | Delta MST [5] [days] | Delta MST [6] [days] | Delta MST [7] [days] | No. of mice cured [8] | Delta MST [9] [days] | No. of mice cured [10] | Delta MST [11] [days] | Delta MST [12] [days] | No. of mice cured [13] | No. of mice cured [14] | No. of mice cured [15] | Delta MST [16] [days] | No. of mice cured [17] |
| --- | --- | --- | --- | --- | --- | --- | --- | --- | --- | --- | --- | --- | --- | --- | --- | --- | --- |
| CCN(CC)Cc1cc(Nc2cc[n+]([O-])c3cc(Cl)ccc23)cc(-c2cc(OC)ccc2OC)c1O | 2450 | 7.8 | 27.1 | 6 days | 0.6 | 2.6 | 2 | 1 |  |  |  |  |  |  |  |  |  |
| CCN(CC)Cc1cc(Nc2cc[n+]([O-])c3cc(Cl)ccc23)cc(-c2ccc(OC)cc2)c1O | 423 | 8.2 | 15 | 7.3 | 3.7 | 7.3 | 9.1 | 2 | 1.1 | 1 | -0.1 | 0.1 |  |  |  |  |  |
| CCN(CC)Cc1cc(Nc2cc[n+]([O-])c3cc(Cl)ccc23)cc(-c2ccc(Cl)c(Cl)c2)c1O | 36.6 |  |  | 29.1 days | 12 | 21.2 | 25.7 | 5 | 5.9 | 5 | -0.1 | -0.1 | 1 | 2 | 2 | 0.7 |  |
| CCN(CC)Cc1cc(Nc2cc[n+]([O-])c3cc(Cl)ccc23)cc(-c2ccncc2)c1O | 330 | 12.6 | 21.9 | 10.7 days | 3.3 | 5.7 | 8.3 | 3 |  | 2 |  |  |  |  |  |  |  |
| [O-][n+]1ccc(Nc2cc(CN3CCCC3)c(O)c(-c3ccc(Cl)c(Cl)c3)c2)c2ccc(Cl)cc21 |  |  |  | 24.4 days | 7.9 | 10.7 | 25.4 | 5 | 2.3 | 5 | -0.1 | -0.1 |  | 3 | 2 | 0.7 |  |
| CCN(CC)Cc1cc(Nc2cc[n+]([O-])c3cc(Cl)ccc23)cc(-c2ccccn2)c1O | 550 | 5.1 | 9.1 | 3 days | 0.4 | 0 | 1 | 1 |  | 1 |  |  |  |  |  |  |  |
| CCN(CC)Cc1cc(Nc2cc[n+]([O-])c3cc(Cl)ccc23)cc(-c2ccc(C)cc2)c1O |  | 15.7 | 10.5 | 5.1 days |  | 0.5 | 4.3 |  |  |  |  |  |  |  |  |  | 1.3 |
| CCN(CC)Cc1cc(Nc2cc[n+]([O-])c3cc(Cl)ccc23)cc(-c2ccc(OC)c(OC)c2)c1O | 204 | 12.4 | 11.1 | 11.4 | 2.4 | 5.4 | 5 | 2 |  | 3 |  |  |  |  |  |  |  |
| CCN(CC)Cc1cc(Nc2cc[n+]([O-])c3cc(Cl)ccc23)cc(-c2ccccc2C(F)(F)F)c1O | 56.1 |  |  | 24.7 days | 7.7 | 15.5 | 24.7 | 5 | 4.1 | 5 | 0.1 | 0.5 |  | 4 |  | 0.7 |  |
| CCN(CC)Cc1cc(Nc2cc[n+]([O-])c3cc(Cl)ccc23)cc(-c2ccccc2)c1O | 26.3 | 24.9 | 23.9 |  | 17.4 | 29.6 | 19.9 | 3 | 7.7 | 3 | 0.3 | 0.3 |  | 5 | 2 | 5.1 |  |
| CCN(CC)Cc1cc(Nc2cc[n+]([O-])c3cc(Cl)ccc23)cc(-c2ccccc2Cl)c1O | 27.4 | 41.9 |  | 33.4 days | 19.2 | 25.8 | 34.9 | 5 | 8 | 3 | -0.2 | -0.2 | 1 | 3 | 2 | 6.4 |  |
| CCN(CC)Cc1cc(Nc2cc[n+]([O-])c3cc(Cl)ccc23)cc(-c2ccccc2OC)c1O | 170 | 36.2 | 27.2 | 8.9 days | 0.7 | 6.9 | 8.7 | 1 |  | 1 |  |  |  | 2 |  |  |  |
| CCN(CC)Cc1cc(Nc2cc[n+]([O-])c3cc(Cl)ccc23)cc(-c2cccc3ccccc23)c1O | 14400 | 1.6 | 12.9 | 6.4 days | 0 | 0.4 | 3 | 1 |  |  |  |  |  |  |  |  |  |
| CC(C)(C)NCc1cc(Nc2cc[n+]([O-])c3cc(Cl)ccc23)cc(-c2ccc(Cl)c(Cl)c2)c1O |  | 25.9 |  | 25.9 days | 5.9 | 8.9 | 23.2 | 2 | 2.9 | 3 | -0.1 | -0.3 |  | 1 | 1 | 0.5 |  |
| CCN(CC)Cc1cc(Nc2cc[n+]([O-])c3cc(Cl)ccc23)cc(-c2cccc(F)c2)c1O | 33.7 | 24.1 | 14.8 | 29.6 days | 27.2 | 22.8 | 22.6 | 1 |  | 3 | 0.5 | -0.1 |  | 3 | 2 | 4.5 |  |
